Compounds with a hit are over-represented: about 3.5% of the library has one in this group of screens.
MITF act = increases MITF-driven TRPM1 promoter luciferase signal | SK-MEL-5 TRPM1-promoter luciferase, 24 h; % of positive control, neutral wells = 0 | activation, % at 12.5 µM | 300,000 compounds, 0.75% hits;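 active = mean activation of at least 80% with every replicate also reaching 80%; inconclusive = mean reaches 80% but some replicate falls short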
Env fusion inh = blocks HIV Env-driven cell-cell fusion; HeLa-JRFL Env/CEM21 cell fusion, luciferase; inhibition, % at 12.3 µM; 360,000 compounds, 1.1% hits;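 active = mean replicate inhibition score of at least 50 and every replicate individually at or above 50; inconclusive = only one of the two criteria met; inactive = mean below 50 and not all replicates reaching 50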
Wnt bcat act = activators of Wnt/beta-catenin signaling; Wnt/beta-catenin reporter cell assay, activator, plate reader; activation, % at 9.35 µM; 300,000 compounds, 1.2% hits; in the data active = activation above about 30%, passing the limit was not always enough; inconclusive = no clear call, values can overlap the other calls
Cneo AK release = Cryptococcus neoformans lysis via adenylate kinase release. AID 651654. lysis activity, % at 15 µM. 360,000 compounds, 0.2% hits. C. neoformans lysis, adenylate kinase release luminescence, 4 h; normalised: neutral wells 0, clomiphene wells 100;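 active = mean lysis activity across replicates of at least 80%, whatever share of replicates individually reach that level; inactive = mean lysis activity below 80%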
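Test system: log-phase Cryptococcus neoformans yeast cells. Input: 5 × 10^6 yeast cells/mL. Medium: fresh YPD growth medium. Doses: single dose. Incubation: static 4 h at 37 °C with compound, 1 h detection. Measured by: luminescent adenylate kinase detection reagent. Read-out: signal increase indicating cell lysis. Benchmarks: Clomiphene.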
esBAF inh = inhibitors of esBAF chromatin remodeling in mouse ES cells | Bmi1-luciferase knock-in reporter, 24 h; 100% = twice the neutral-well signal | reporter increase, % at 12.5 µM | 350,000 compounds, 2% hits | AID 602393; in the data active = activation above about 40%; inconclusive = no clear call, values can overlap the other calls;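 note: a rise in the Bmi1 reporter signal indicates esBAF inhibition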
ERAP1 inh = blocks human ERAP1 aminopeptidase activity; Q9NZ08; AID 652197; recombinant ERAP1, Leu-AMC fluorescence, 60 min; inhibition, % at 10.7 µM; 340,000 compounds, 0.15% hits;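 active = mean replicate inhibition of at least 30%, or all replicates individually reaching that 30% level; inactive = mean below 30% and not every replicate reaching it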
Target sequence (Q9NZ08 whole entry, looked up): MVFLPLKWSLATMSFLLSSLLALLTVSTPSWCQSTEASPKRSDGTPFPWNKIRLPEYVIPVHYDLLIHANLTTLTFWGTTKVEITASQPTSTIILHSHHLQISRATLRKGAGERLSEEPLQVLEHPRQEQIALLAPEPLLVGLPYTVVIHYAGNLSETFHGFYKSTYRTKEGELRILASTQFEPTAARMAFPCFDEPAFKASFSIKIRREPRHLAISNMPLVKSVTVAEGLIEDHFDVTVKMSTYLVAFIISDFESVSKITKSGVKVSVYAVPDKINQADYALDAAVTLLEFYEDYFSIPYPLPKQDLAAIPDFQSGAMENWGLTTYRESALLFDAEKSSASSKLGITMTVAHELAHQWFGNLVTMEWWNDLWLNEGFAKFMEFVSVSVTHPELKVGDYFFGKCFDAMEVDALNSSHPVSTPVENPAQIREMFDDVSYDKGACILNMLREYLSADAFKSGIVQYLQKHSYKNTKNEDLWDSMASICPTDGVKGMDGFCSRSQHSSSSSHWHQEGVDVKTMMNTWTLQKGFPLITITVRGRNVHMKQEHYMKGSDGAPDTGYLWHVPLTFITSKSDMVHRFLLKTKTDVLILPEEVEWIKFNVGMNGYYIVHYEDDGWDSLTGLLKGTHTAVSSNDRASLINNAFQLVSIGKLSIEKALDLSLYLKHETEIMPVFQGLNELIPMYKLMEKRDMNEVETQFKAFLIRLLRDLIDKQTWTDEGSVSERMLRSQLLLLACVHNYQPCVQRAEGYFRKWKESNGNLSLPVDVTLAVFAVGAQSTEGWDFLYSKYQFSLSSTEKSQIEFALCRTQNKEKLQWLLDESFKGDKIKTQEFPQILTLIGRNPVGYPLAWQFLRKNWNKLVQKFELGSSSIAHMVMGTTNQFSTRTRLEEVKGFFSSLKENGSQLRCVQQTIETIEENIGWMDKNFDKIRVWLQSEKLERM
Numbers stand for hits; n = inactive; u = inconclusive; x = no result shown; [ ] = another dose, or the depositor's remark.

SMILES	MITF act	Env fusion inh	Wnt bcat act	Cneo AK release	esBAF inh	ERAP1 inh
O=S(=O)(c1ccc(NC(=S)Nc2ccc3c(c2)OCO3)cc1)N1CCOCC1	n	n	x	n	45	x
CC(C)NC(=O)N(C)C[C@H]1Oc2c(NC(=O)Nc3ccc(C(F)(F)F)cc3)cccc2C(=O)N([C@@H](C)CO)C[C@@H]1C	x	n	x	n	n	n
COc1ccc(C(=O)/C=C/c2ccccc2)c(OC)c1	n	x	n	n	86.0	n
CC(=O)N(C)C[C@@H]1Oc2ncc(C#CC3(O)CCCC3)cc2C(=O)N([C@H](C)CO)C[C@@H]1C	x	n	x	n	n	n
N#Cc1cc2cc3c(cc2nc1N1CCCCC1)OCCO3	102	n	32	n	70	x
COC(=O)CCC(=O)COc1ccccc1C#N	n	n	x	n	n	x
CCc1ccc(NC(=O)c2cc(-c3cccs3)on2)cc1	93.8	n	n	n	n	n
C[C@H](CO)N1C[C@H](C)[C@@H](CN(C)S(=O)(=O)c2ccc(F)cc2)Oc2cc(Br)ccc2S1(=O)=O	x	n	n	n	n	n
CC1=NN(c2nc(-c3ccc(Cl)cc3)cs2)C(=O)C1	n	n	x	n	n	x
COc1ccc(-c2cc(C(=O)N3CCCCCC3)no2)cc1OC	x	n	n	n	71	n
CCCC#Cc1ccc2c(c1)O[C@@H](CN(C)S(=O)(=O)c1cccc(F)c1)[C@@H](C)CN([C@@H](C)CO)S2(=O)=O	x	60.1[16.7 µM]	x	n	n	n
C[C@@H]1CN([C@@H](C)CO)C(=O)c2cc(NC(=O)Cc3cn(C)c4ccccc34)ccc2O[C@@H]1CN(C)S(C)(=O)=O	x	n	x	n	n	n
OC[C@H]1[C@@H](c2ccc(C#CC3CC3)cc2)[C@@H]2CN(CCC(F)(F)F)CCCCN12	x	x	x	n	x	x
CCCCc1cc(=O)oc2c(CN3CCN(C)CC3)c(O)ccc12	x	n	n	n	n	n
COCC(=O)Nc1ccc2c(c1)[C@H]1C[C@H](CC(=O)N3CCc4ccccc4C3)O[C@@H](CO)[C@H]1O2	x	x	x	n	n	n
O=C(/C=C/c1cccs1)Nc1nccs1	n	n	n	x	x	n
COc1cc(/C=N/NC(=O)c2cc(C)oc2C)ccc1O	n	n	n	n	n	n
COc1ccc(OCc2cc(C(=O)N(C)Cc3nnc(C)o3)no2)c(Cl)c1	n	n	n	n	u	n
C[C@@H]1CN([C@@H](C)CO)C(=O)c2cc(NC(=O)NC3CCCCC3)ccc2O[C@@H](C)CCCCO[C@H]1CN(C)S(=O)(=O)c1cccs1	x	n	x	n	n	x
O=C(Nc1ccc(Cl)c(Cl)c1)OCc1cccnc1	85.9	n	n	n	53.3	x
Cc1cccc(-c2nsc(SCC(=O)N3CCCC3)n2)c1	88.8	n	n	n	x	x
COC(=O)[C@H](CC(C)C)N(Cc1ccccc1)S(=O)(=O)N(Cc1ccc(OC)cc1)[C@@H](CC(C)C)C(=O)OC	n	74.5	n	n	n	n
O=C(c1cn(-c2ccc(Cl)c(Cl)c2)nn1)C1CC1	n	n	n	n	n	n
Cc1ccc(NC(=O)C(=O)NCc2ccccn2)cc1	85.0	n	n	x	x	n
CCCNC(=O)C[C@H]1C[C@H]2c3cc(NC(=O)Nc4ccc(OC)cc4)ccc3O[C@H]2[C@@H](CO)O1	x	x	x	89.7	n	n
SMILES	MITF act	Env fusion inh	Wnt bcat act	Cneo AK release	esBAF inh	ERAP1 inh
C(=C\c1ccco1)/c1nc2ccccc2[nH]1	n	n	51.9	x	x	x
C[C@@H]1CN([C@H](C)CO)C(=O)c2cc(-c3ccc(C#N)cc3)cnc2O[C@@H]1CN(C)C(=O)c1cccnc1	x	n	x	n	n	n
C/C(=N\OCc1ccc(C#N)cc1)c1ccc(S(=O)(=O)N(C)C)cc1	96	n	n	n	51	n
Cc1ccc(-n2c(O)c(C=NCc3ccccn3)c3ccccc3c2=O)cc1	n	n	60.7	n	n	n
CCCn1nnc(NC(=O)c2cc3ccccc3o2)n1	n	x	n	n	50.2	n
CO[C@H]1CN(C)C(=O)c2cc(NS(=O)(=O)c3ccc(Cl)cc3)ccc2OC[C@H](C)NC[C@H]1C	x	n	x	n	n	n
CCc1ccc(-c2nnn(CCC(=O)OC)n2)cc1	x	65	n	n	n	x
O=C(Nc1ccc2nc(-c3ccco3)[nH]c2c1)c1ccco1	x	n	37	n	n	x
O=C(COc1ccc(Br)cc1CO)Nc1ccccc1	x	n	31	n	56	x
CC(C)Cc1ccc(-c2cc3nc(NCCc4ccc(S(N)(=O)=O)cc4)ccn3n2)cc1	x	n	n	n	92	n
COc1ccc(S(=O)(=O)Nc2ccc3c(c2)C(=O)N([C@@H](C)CO)C[C@H](C)[C@H](CN(C)C(=O)NC(C)C)OCCCC[C@@H](C)O3)cc1	x	67.5[16.7 µM]	x	n	n	n
O=C(O)[C@@H]1[C@@H](CO)[C@@H]2Cn3c(ccc(C4=CCCCC4)c3=O)[C@@H]2N1C(=O)Cc1cccnc1	x	x	x	x	x	n
N#C/C(C(=O)NCCc1ccccc1)=C1/N=C(NC(=O)c2cccs2)c2ccccc21	n	n	n	x	x	n
CN(C)C(=O)C[C@H]1CC[C@H](NC(=O)C2CC2)[C@H](CO)O1	x	n	x	n	n	n
O=C(NCCCCNC(=O)c1ccc(F)cc1)c1ccc(F)cc1	n	n	n	n	n	n
C[C@H]1CN([C@@H](C)CO)C(=O)c2cc(-c3cccc(C(=O)N(C)C)c3)cnc2O[C@@H]1CN(C)C	x	n	x	n	n	n
CC(=O)C(Sc1nc(N(C)C)nc(N(C)C)n1)C(=O)Nc1ccccc1 (stereo unspecified)	n	n	n	n	n	n
O=C1NCCN/C1=C\C(=O)c1ccccc1	n	x	n	n	n	n
O=C(Nc1nnc(-c2ccccc2Cl)s1)c1ccccc1F	n	n	n	n	51	n
Cc1cc2nc3ccc(=[N+](C)C)cc-3sc2cc1N	n	x	x	x	x	x
C=CCNC(=O)c1ccc(-c2cccc([N+](=O)[O-])c2)o1	n	n	n	n	46	n
Cc1c(C(=O)NCC(C)C)sc2nc(-c3ccc(F)cc3)cn12	x	n	n	n	50	n
CO[C@H]1CN(C)C(=O)c2cc(NC(=O)Nc3ccccc3)ccc2OC[C@H](C)N(C(=O)CC2CC2)C[C@@H]1C	x	n	x	n	48	x
COC(=O)[C@@H](NC(=O)NCCC1=CCCCC1)C(C)C	n	n	65	n	n	n
COc1ccc(Cl)cc1CC1(C)C(=O)Nc2ccc(-c3ccccc3OC)cc21 (stereo unspecified)	x	92	n	n	n	n
CC(=O)N[C@H]1C=C[C@H](CC(=O)NCC2CCCCC2)O[C@@H]1CO	x	n	x	n	n	n
N/C(=N\OC(=O)COc1ccc2ccccc2c1Br)c1ccccn1	u	n	44	n	85	n
COc1ccc2c(c1)CCc1c(C(=O)NCc3ccco3)noc1-2	100	x	n	x	42	n

Screens deposited in PubChem by Broad Institute.
